{"source": "ChEMBL document CHEMBL4038269", "about": "“Design, synthesis and evaluation of novel feruloyl-donepezil hybrids as potential multitarget drugs for the treatment of Alzheimer's disease” (Eur J Med Chem, 2017)", "key": {"Cholinesterase": {"target": "Cholinesterase (Equus caballus, UniProt P81908)", "sequence (P81908 whole entry)": "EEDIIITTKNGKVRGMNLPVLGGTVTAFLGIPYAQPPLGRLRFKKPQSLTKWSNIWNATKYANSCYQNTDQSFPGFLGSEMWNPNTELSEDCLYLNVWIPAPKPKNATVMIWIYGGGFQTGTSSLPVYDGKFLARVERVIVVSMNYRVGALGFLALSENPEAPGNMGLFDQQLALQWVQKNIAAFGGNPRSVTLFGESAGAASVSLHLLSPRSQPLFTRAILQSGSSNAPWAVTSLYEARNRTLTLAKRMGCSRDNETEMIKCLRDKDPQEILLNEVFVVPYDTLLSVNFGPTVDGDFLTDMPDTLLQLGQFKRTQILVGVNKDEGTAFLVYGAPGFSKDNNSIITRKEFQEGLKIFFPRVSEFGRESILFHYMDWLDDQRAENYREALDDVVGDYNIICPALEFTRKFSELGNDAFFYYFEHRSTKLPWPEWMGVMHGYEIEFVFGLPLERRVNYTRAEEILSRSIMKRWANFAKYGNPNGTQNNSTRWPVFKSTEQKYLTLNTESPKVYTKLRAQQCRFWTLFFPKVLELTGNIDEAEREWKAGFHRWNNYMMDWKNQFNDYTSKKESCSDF", "test": "Inhibition of equine serum BuChE using butyrylthiocholine iodide as substrate pretreated for 10 mins followed by substrate addition measured at 12 secs interval for 5 mins by Ellman's method", "method_in_brief": "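Ellman assay in 0.1 M sodium phosphate pH 7.4, enzyme 0.5 U/mL, DTNB 10 mM; concentration series preincubated 10 min before butyrylthiocholine iodide ([…]); A412 over 5 min at 12 s intervals. IC50 from fitted concentration-response curves, geometric mean of independent experiments, each in triplicate; DMSO ≤0.2% final.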"}, "SH-SY5Y [1]": {"system": "SH-SY5Y", "test": "Copper chelating activity in human SH-SY5Y cells assessed as reduction in CuSO4/H2O2-induced reactive oxygen species formation at 10 to 20 uM after 30 mins by DCFH-DA probe based fluorescence assay", "assay_type": "functional, cell-based", "method_in_brief": "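SH-SY5Y cells seeded at 3 x 10^4 cells/well and preloaded with DCFH-DA (10 µg/mL, 30 min, room temperature). Then given compound (5, 10, 20 µM) with FeSO4/H2O2 or CuSO4/H2O2 for 30 min; metal 25 µM and H2O2 100 µM per figure legend. Fluorescence read at ex 485/em 535 nm, arbitrary units. Mean ± SD of three experiments.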"}, "SH-SY5Y [2]": {"system": "SH-SY5Y", "test": "Antioxidant activity in human SH-SY5Y cells assessed as reduction in H2O2-induced reactive oxygen species formation at 20 uM pretreated for 24 hrs followed by H2O2 addition measured after 30 mins DCFH-DA probe based fluorescence assay", "assay_type": "functional, cell-based", "method_in_brief": "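SH-SY5Y cells treated 24 h with compound (20 µM in figure), then exposed to 100 µM H2O2 for 30 min. Intracellular ROS read with DCFH-DA probe (10 µg/mL, 30 min preload) at ex 485/em 535 nm. Expressed as % of control cells; mean ± SD, three independent experiments.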"}, "Mus musculus [3]": {"system": "Mus musculus", "test": "In vivo inhibition of 5-LOX activity in carrageenan-induced Swiss mouse serum at 100 umol/kg, po pretreated for 1 hr followed by carrageenan challenge after 3 hrs by ELISA relative to control", "assay_type": "functional", "method_in_brief": "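Male Swiss mice given oral drug (100 µmol/kg) or vehicle 1 h before intraplantar carrageenan (legend: 400 µg/paw). At 3 h, animals anaesthetised with chloral hydrate and cardiac blood taken. Serum separated (1500 rpm, 20 min) and frozen at -70 °C. COX-1, COX-2 and 5-LOX measured by specific sandwich ELISA at 450 nm. Expressed as % enzymatic activity, mean ± SEM, n=8.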"}, "SH-SY5Y [4]": {"system": "SH-SY5Y", "test": "Antioxidant activity in human SH-SY5Y cells assessed as increase in GSH level at 20 uM by MCB probe based assay relative to control", "assay_type": "functional", "conditions": "TDE = time-dependent effect", "method_in_brief": "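SH-SY5Y cells (DMEM, 10% FBS, 37 °C, 5% CO2) seeded at 2 x 10^4 cells/well and grown 24 h. Treated with 20 µM compound for 3-24 h. Then 50 µM monochlorobimane in PBS for 30 min at 37 °C. GSH fluorescence read at ex 360/em 465 nm, as % of control cells. Mean ± SD of three independent experiments.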"}, "Mus musculus [5]": {"system": "Mus musculus", "test": "Anti-inflammatory activity in Swiss mouse model of LPS-induced peritonitis assessed as inhibition of leukocyte migration at 100 umol/kg, po pretreated for 30 mins followed by LPS challenge measured after 4 hrs by Neubauer chamber method", "assay_type": "functional, organism-based", "method_in_brief": "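Adult male Swiss mice (22-28 g), n=8 per group, dosed orally with 100 µmol/kg or vehicle (saline + DMSO 2%). 30 min later E. coli 026:B6 LPS, 100 µg/kg i.p. in sterile saline. Killed at 4 h by halothane overdose. Peritoneum lavaged with 10 ml PBS containing 0.5% sodium citrate. Total leukocytes counted in a Neubauer chamber, expressed as cells per cavity, mean ± SEM.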"}, "SH-SY5Y [6]": {"system": "SH-SY5Y", "test": "Neuroprotective activity in human SH-SY5Y cells assessed as reduction in amyloid beta (1 to 42)-induced early vacuole formation at 20 uM after 4 hrs by MTT dye based microscopic method", "assay_type": "functional, cell-based", "method_in_brief": "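SH-SY5Y cells seeded at 3 x 10^4 cells/well, grown 24 h. Treated with compound (20 µM) plus Aβ1-42 oligomers (10 µM) for 4 h at 37 °C. Oligomers were prepared from HFIP-treated, DMSO-dissolved peptide and checked by TEM. MTT (5 mg/mL in PBS) added for 2 h. Cells inspected by light microscopy for needle-like exocytosed formazan crystals.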"}, "[7]": {"target": "Acetylcholinesterase (Electrophorus electricus) (UniProt O42275)", "sequence (O42275 24-633 limits assumed)": "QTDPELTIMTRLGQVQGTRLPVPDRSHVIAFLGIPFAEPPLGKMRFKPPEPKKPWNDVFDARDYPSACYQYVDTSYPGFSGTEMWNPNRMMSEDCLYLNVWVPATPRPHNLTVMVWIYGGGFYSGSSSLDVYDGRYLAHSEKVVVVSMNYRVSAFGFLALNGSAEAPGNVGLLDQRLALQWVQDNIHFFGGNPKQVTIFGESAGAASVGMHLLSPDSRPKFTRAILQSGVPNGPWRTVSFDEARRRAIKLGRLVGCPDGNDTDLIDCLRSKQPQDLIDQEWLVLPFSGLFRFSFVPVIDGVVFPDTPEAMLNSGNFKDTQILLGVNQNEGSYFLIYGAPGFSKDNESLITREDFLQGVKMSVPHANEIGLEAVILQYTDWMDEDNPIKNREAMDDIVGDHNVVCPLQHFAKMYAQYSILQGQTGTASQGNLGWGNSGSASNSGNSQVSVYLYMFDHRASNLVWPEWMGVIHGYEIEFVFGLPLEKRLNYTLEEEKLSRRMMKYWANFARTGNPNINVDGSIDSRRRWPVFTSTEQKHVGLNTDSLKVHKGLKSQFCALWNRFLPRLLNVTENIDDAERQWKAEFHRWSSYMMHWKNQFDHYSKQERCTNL", "test": "Inhibition of Electrophorus electricus AChE at 30 uM using acetylthiocholine iodide as substrate pretreated for 10 mins followed by substrate addition measured at 12 secs interval for 5 mins by Ellman's method relative to control", "method_in_brief": "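Enzyme (0.5 U/mL) with DTNB (10 mM) in 0.1 M sodium phosphate pH 7.4; compound at 30 μM preincubated 10 min, then acetylthiocholine or butyrylthiocholine iodide added ([…]); A412 read every 12 s for 5 min. Velocity as percent of vehicle control; means and pooled SD from 2-4 experiments in triplicate. DMSO ≤0.2% final.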"}, "Mus musculus [8]": {"system": "Mus musculus", "test": "Antiinflammatory activity in formalin-induced nociception Swiss mouse model assessed as reduction in time spent licking formalin injected hind paw during inflammatory phase at 100 umol/kg, po pretreated for 1 hr followed by formalin challenge measured after 20 to 30 mins", "assay_type": "functional, organism-based", "method_in_brief": "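Male Swiss mice (22-28 g), n=8 per group, given oral vehicle (saline + DMSO 2%) or 100 µmol/kg 1 h before formalin (5% in 0.9% saline, 20 µl) into the right hind paw sub-plantar region. Morphine 39 µmol/kg i.p. was given 30 min before. Paw-licking time recorded at 0–5 min (neurogenic phase) and 20–30 min (inflammatory phase).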"}}, "note": "The source made the active and inactive calls. The calls are words filed in the database; no cut-off is given here.", "data": [{"molecule": "COc1cc(/C=C/C(=O)OCC2CCN(Cc3ccccc3)CC2)ccc1O", "values": [{"measurement": "IC50", "setting": "Cholinesterase", "result": 25, "unit": "µM"}, {"measurement": "Activity", "setting": "SH-SY5Y [1]", "result": "Active"}, {"measurement": "Activity", "setting": "SH-SY5Y [2]", "result": "Active"}, {"measurement": "inhibition in vivo at 100 µmol/kg", "setting": "Mus musculus [3]", "result": 30, "unit": "%"}, {"measurement": "Activity", "setting": "SH-SY5Y [4]", "result": "Tde"}, {"measurement": "inhibition", "setting": "Mus musculus [5]", "result": "Active"}, {"measurement": "Activity", "setting": "SH-SY5Y [6]", "result": "inactive"}, {"measurement": "inhibition", "setting": "[7]", "result": 50, "unit": "%"}, {"measurement": "Activity", "setting": "Mus musculus [8]", "result": "Active"}]}]}
